# What was measured:
# Format in all cases: functional
# Staphylococcus aureus [1] = assay: Antimicrobial activity against methicillin-resistant Staphylococcus aureus after 24 hrs by broth microdilution method
# Procedure, shortened: (§1)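 Clinical isolates came from blood, body fluids, genital secretions, pus or sputum, identified conventionally or by Vitek. MICs were run by CLSI M7-A6 broth microdilution in Mueller-Hinton broth with 5 × 10^5 CFU/ml inoculum. Agents were twofold serially diluted, starting from 10% DMSO. Drug-free and uninoculated controls were included. Plates were incubated aerobically at 37°C for 24 h; MIC is the lowest concentration giving no visible growth.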
# Staphylococcus aureus [2] = assay: Antimicrobial activity against methicillin-susceptible Staphylococcus aureus after 24 hrs by broth microdilution method; procedure, shortened: as §1
# Staphylococcus simulans [3] = assay: Antimicrobial activity against methicillin-resistant coagulase-negative Staphylococcus simulans after 24 hrs by broth microdilution method; procedure, shortened: as §1
# [4] = tested on: Staphylococcus haemolyticus; assay: Bactericidal activity against methicillin-resistant coagulase-negative Staphylococcus haemolyticus after 24 hrs by plate counting method
# [5] = tested on: Staphylococcus haemolyticus; assay: Antimicrobial activity against methicillin-resistant coagulase-negative Staphylococcus haemolyticus assessed as resistant isolates after 24 hrs by broth microdilution method
# [6] = tested on: Staphylococcus haemolyticus; assay: Antimicrobial activity against methicillin-resistant coagulase-negative Staphylococcus haemolyticus after 24 hrs by broth microdilution method; procedure, shortened: as §1
# [7] = tested on: Staphylococcus epidermidis; assay: Bactericidal activity against methicillin-resistant coagulase-negative Staphylococcus epidermidis after 24 hrs by plate counting method
# [8] = tested on: Staphylococcus epidermidis; assay: Antimicrobial activity against methicillin-resistant coagulase-negative Staphylococcus epidermidis assessed as resistant isolates after 24 hrs by broth microdilution method
# [9] = tested on: Staphylococcus epidermidis; assay: Antimicrobial activity against methicillin-resistant coagulase-negative Staphylococcus epidermidis after 24 hrs by broth microdilution method; procedure, shortened: as §1
# Staphylococcus hominis [10] = assay: Bactericidal activity against methicillin-resistant coagulase-negative Staphylococcus hominis after 24 hrs by plate counting method
# Staphylococcus hominis [11] = assay: Antimicrobial activity against methicillin-resistant coagulase-negative Staphylococcus hominis assessed as resistant isolates after 24 hrs by broth microdilution method
# Staphylococcus aureus [12] = assay: Bactericidal activity against methicillin-susceptible Staphylococcus aureus after 24 hrs by plate counting method
# Procedure, shortened: (§2)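 Clinical staphylococcal isolates from patient body fluids, blood, genital secretions, pus or sputum; species by conventional methods or Vitek. Twofold dilutions in Mueller-Hinton broth, inoculum 5 × 10^5 CFU/ml, 37°C aerobic 24 h (CLSI M7-A6 microdilution). About 100 μl from each well without visible growth spread on MHA; 37°C 24 h. MBC = lowest concentration giving no growth on agar.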
# Staphylococcus hominis [13] = assay: Antimicrobial activity against methicillin-resistant coagulase-negative Staphylococcus hominis after 24 hrs by broth microdilution method; procedure, shortened: as §1
# Staphylococcus aureus [14] = assay: Bactericidal activity against methicillin-resistant Staphylococcus aureus after 24 hrs by plate counting method
# Staphylococcus aureus [15] = assay: Antimicrobial activity against methicillin-susceptible Staphylococcus aureus assessed as resistant isolates after 24 hrs by broth microdilution method
# Staphylococcus aureus [16] = assay: Antimicrobial activity against methicillin-resistant Staphylococcus aureus assessed as resistant isolates after 24 hrs by broth microdilution method
# Staphylococcus aureus [17] = assay: Antimicrobial activity against methicillin-susceptible Staphylococcus aureus assessed as susceptible isolates after 24 hrs by broth microdilution method
# Staphylococcus simulans [18] = assay: Antimicrobial activity against methicillin-resistant coagulase-negative Staphylococcus simulans assessed as resistant isolates after 24 hrs by broth microdilution method
# Staphylococcus simulans [19] = assay: Bactericidal activity against methicillin-resistant coagulase-negative Staphylococcus simulans after 24 hrs by plate counting method; procedure, shortened: as §2
# Mammaliicoccus sciuri [20] = assay: Antimicrobial activity against methicillin-resistant coagulase-negative Staphylococcus sciuri after 24 hrs by broth microdilution method; procedure, shortened: as §1
# Mammaliicoccus sciuri [21] = assay: Antimicrobial activity against methicillin-resistant coagulase-negative Staphylococcus sciuri assessed as resistant isolates after 24 hrs by broth microdilution method
# Mammaliicoccus sciuri [22] = assay: Bactericidal activity against methicillin-resistant coagulase-negative Staphylococcus sciuri after 24 hrs by plate counting method; procedure, shortened: as §2
# Staphylococcus hominis [23] = assay: Antimicrobial activity against methicillin-susceptible coagulase-negative Staphylococcus hominis after 24 hrs by broth microdilution method; procedure, shortened: as §1
# Staphylococcus hominis [24] = assay: Antimicrobial activity against methicillin-susceptible coagulase-negative Staphylococcus hominis assessed as susceptible isolates after 24 hrs by broth microdilution method
# Staphylococcus hominis [25] = assay: Antimicrobial activity against methicillin-susceptible coagulase-negative Staphylococcus hominis assessed as resistant isolates after 24 hrs by broth microdilution method
# Staphylococcus hominis [26] = assay: Bactericidal activity against methicillin-susceptible coagulase-negative Staphylococcus hominis after 24 hrs by plate counting method; procedure, shortened: as §2
# [27] = tested on: Staphylococcus epidermidis; assay: Antimicrobial activity against methicillin-susceptible coagulase-negative Staphylococcus epidermidis after 24 hrs by broth microdilution method; procedure, shortened: as §1
# [28] = tested on: Staphylococcus epidermidis; assay: Antimicrobial activity against methicillin-susceptible coagulase-negative Staphylococcus epidermidis assessed as susceptible isolates after 24 hrs by broth microdilution method
# [29] = tested on: Staphylococcus epidermidis; assay: Antimicrobial activity against methicillin-susceptible coagulase-negative Staphylococcus epidermidis assessed as resistant isolates after 24 hrs by broth microdilution method
# [30] = tested on: Staphylococcus epidermidis; assay: Bactericidal activity against methicillin-susceptible coagulase-negative Staphylococcus epidermidis after 24 hrs by plate counting method; procedure, shortened: as §2
# [31] = tested on: Staphylococcus haemolyticus; assay: Antimicrobial activity against methicillin-susceptible coagulase-negative Staphylococcus haemolyticus after 24 hrs by broth microdilution method; procedure, shortened: as §1
# [32] = tested on: Staphylococcus haemolyticus; assay: Antimicrobial activity against methicillin-susceptible coagulase-negative Staphylococcus haemolyticus assessed as susceptible isolates after 24 hrs by broth microdilution method
# [33] = tested on: Staphylococcus haemolyticus; assay: Antimicrobial activity against methicillin-susceptible coagulase-negative Staphylococcus haemolyticus assessed as resistant isolates after 24 hrs by broth microdilution method
# [34] = tested on: Staphylococcus haemolyticus; assay: Bactericidal activity against methicillin-susceptible coagulase-negative Staphylococcus haemolyticus after 24 hrs by plate counting method; procedure, shortened: as §2
# Staphylococcus simulans [35] = assay: Antimicrobial activity against methicillin-susceptible coagulase-negative Staphylococcus simulans after 24 hrs by broth microdilution method; procedure, shortened: as §1
# Staphylococcus simulans [36] = assay: Antimicrobial activity against methicillin-susceptible coagulase-negative Staphylococcus simulans assessed as susceptible isolates after 24 hrs by broth microdilution method
# Procedure, shortened: (§3)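 Clinical isolates from blood, body fluids, pus, sputum or genital secretions, identified conventionally or by Vitek, were tested alongside ATCC 29213 and ATCC 12228 controls. CLSI M7-A6 broth microdilution in Mueller-Hinton broth used twofold dilutions from a 10% DMSO solution and 5 × 10^5 CFU/ml inoculum. Drug-free and uninoculated wells served as controls; incubation was aerobic at 37°C for 24 h. MIC was the lowest concentration with no visible growth.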
# Staphylococcus simulans [37] = assay: Antimicrobial activity against methicillin-susceptible coagulase-negative Staphylococcus simulans assessed as resistant isolates after 24 hrs by broth microdilution method
# Staphylococcus simulans [38] = assay: Bactericidal activity against methicillin-susceptible coagulase-negative Staphylococcus simulans after 24 hrs by plate counting method; procedure, shortened: as §2
# Mammaliicoccus sciuri [39] = assay: Antimicrobial activity against methicillin-susceptible coagulase-negative Staphylococcus sciuri after 24 hrs by broth microdilution method; procedure, shortened: as §1
# Mammaliicoccus sciuri [40] = assay: Antimicrobial activity against methicillin-susceptible coagulase-negative Staphylococcus sciuri assessed as susceptible isolates after 24 hrs by broth microdilution method; procedure, shortened: as §3
# Mammaliicoccus sciuri [41] = assay: Antimicrobial activity against methicillin-susceptible coagulase-negative Staphylococcus sciuri assessed as resistant isolates after 24 hrs by broth microdilution method
# Mammaliicoccus sciuri [42] = assay: Bactericidal activity against methicillin-susceptible coagulase-negative Staphylococcus sciuri after 24 hrs by plate counting method; procedure, shortened: as §2
# [43] = Staphylococcus haemolyticus, 24 h
# [44] = Staphylococcus epidermidis, 24 h
structure (smiles),measurement,setting,value
CC1(C)S[C@@H]2[C@H](NC(=O)[C@H](N)c3ccccc3)C(=O)N2[C@H]1C(=O)O [AMPICILLIN],MIC50,Staphylococcus aureus [1],16 µg/mL
same,MIC90,Staphylococcus aureus [1],64 µg/mL
same,MIC50,Staphylococcus aureus [2],32 µg/mL
same,MIC90,Staphylococcus aureus [2],32 µg/mL
same,MIC50,Staphylococcus simulans [3],16 µg/mL
same,MIC90,Staphylococcus simulans [3],64 µg/mL
same,MBC50,[4],32 µg/mL
same,MBC90,[4],256 µg/mL
same,MBC,[4]; [43],> 2 µg/mL
same,Activity,[5],100%
same,MIC50,[6],16 µg/mL
same,MIC90,[6],64 µg/mL
same,MBC50,[7],32 µg/mL
same,MBC90,[7],256 µg/mL
same,MBC,[7]; [44],> 2 µg/mL
same,Activity,[8],100%
same,MIC50,[9],16 µg/mL
same,MIC90,[9],64 µg/mL
same,MBC50,Staphylococcus hominis [10],32 µg/mL
same,MBC90,Staphylococcus hominis [10],256 µg/mL
same,MBC,"Staphylococcus hominis [10]; Staphylococcus hominis, 24 h",> 2 µg/mL
same,Activity,Staphylococcus hominis [11],100%
same,MBC50,Staphylococcus aureus [12],64 µg/mL
same,MBC90,Staphylococcus aureus [12],128 µg/mL
same,MBC,"Staphylococcus aureus [12]; Staphylococcus aureus, 24 h",1 µg/mL
same,MIC50,Staphylococcus hominis [13],16 µg/mL
same,MIC90,Staphylococcus hominis [13],64 µg/mL
same,MBC90,Staphylococcus aureus [14],256 µg/mL
same,MBC,"Staphylococcus aureus [14]; Staphylococcus aureus, 24 h",32 µg/mL
same,Activity,Staphylococcus aureus [15],100%
same,Activity,Staphylococcus aureus [16],100%
same,Activity,Staphylococcus aureus [17],0%
same,Activity,Staphylococcus simulans [18],100%
same,MBC50,Staphylococcus simulans [19],32 µg/mL
same,MBC90,Staphylococcus simulans [19],256 µg/mL
same,MBC,"Staphylococcus simulans [19]; Staphylococcus simulans, 24 h",> 2 µg/mL
same,MIC50,Mammaliicoccus sciuri [20],16 µg/mL
same,MIC90,Mammaliicoccus sciuri [20],64 µg/mL
same,Activity,Mammaliicoccus sciuri [21],100%
same,MBC50,Mammaliicoccus sciuri [22],32 µg/mL
same,MBC90,Mammaliicoccus sciuri [22],256 µg/mL
same,MBC,"Mammaliicoccus sciuri [22]; Mammaliicoccus sciuri, 24 h",> 2 µg/mL
same,MIC50,Staphylococcus hominis [23],2 µg/mL
same,MIC90,Staphylococcus hominis [23],16 µg/mL
same,Activity,Staphylococcus hominis [24],0%
same,Activity,Staphylococcus hominis [25],100%
same,MBC50,Staphylococcus hominis [26],4 µg/mL
same,MBC90,Staphylococcus hominis [26],128 µg/mL
same,MBC,"Staphylococcus hominis [26]; Staphylococcus hominis, 24 h",1 µg/mL
same,MIC50,[27],2 µg/mL
same,MIC90,[27],16 µg/mL
same,Activity,[28],0%
same,Activity,[29],100%
same,MBC50,[30],4 µg/mL
same,MBC90,[30],128 µg/mL
same,MBC,[30]; [44],1 µg/mL
same,MIC50,[31],2 µg/mL
same,MIC90,[31],16 µg/mL
same,Activity,[32],0%
same,Activity,[33],100%
same,MBC50,[34],4 µg/mL
same,MBC90,[34],128 µg/mL
same,MBC,[34]; [43],1 µg/mL
same,MIC50,Staphylococcus simulans [35],2 µg/mL
same,MIC90,Staphylococcus simulans [35],16 µg/mL
same,Activity,Staphylococcus simulans [36],0%
same,Activity,Staphylococcus simulans [37],100%
same,MBC50,Staphylococcus simulans [38],4 µg/mL
same,MBC90,Staphylococcus simulans [38],128 µg/mL
same,MIC50,Mammaliicoccus sciuri [39],2 µg/mL
same,MIC90,Mammaliicoccus sciuri [39],16 µg/mL
same,Activity,Mammaliicoccus sciuri [40],0%
same,Activity,Mammaliicoccus sciuri [41],100%
same,MBC50,Mammaliicoccus sciuri [42],4 µg/mL
same,MBC90,Mammaliicoccus sciuri [42],128 µg/mL
same,MBC,"Mammaliicoccus sciuri [42]; Mammaliicoccus sciuri, 24 h",1 µg/mL
